Assay results taken from article PMC5055850 (Bioorganic & medicinal chemistry, 2016).
Where two headings read alike, the source gives them in different places.

Experiments:
Format in all cases: cell-based
[1] = test system: human polymorphonuclear neutrophils (hPMN); assay: Ca2+ flux assay in human neutrophils; conditions: for EC50: Homo sapiens, Polymorphonuclear neutrophil, read-out: hPMN EC50
Procedure, shortened: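 Neutrophils from healthy donors' blood, purified by dextran sedimentation, Histopaque 1077 gradient and hypotonic red-cell lysis (>95% pure, >98% viable). Cells in HBSS− with 10 mM HEPES were loaded with Fluo-4 AM (1.25 µg/mL final) for 30 min at 37 °C, then plated at 2 × 10^5 cells/well. Fluorescence (485/538 nm) read every 5 s for 240 s at room temperature. Peak change normalized to 5 nM fMLF. EC50 from 5–6-point nonlinear regression, three experiments.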

[2] = test system: mouse polymorphonuclear neutrophils (mPMN); assay: Ca2+ flux assay in mouse neutrophils; conditions: for mPMN Efficacy: % of the response induced by 5 nM WKYMVm; for EC50: read-out: mPMN EC50
Procedure, shortened: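 Neutrophils taken from BALB/c mouse tibia and femur bone marrow. Isolated on a 45/50/55/62/81% Percoll gradient (1600g, 30 min, 10 °C), then Histopaque 1119 to remove red cells, and kept in HBSS−. Ca2+ fluorescence (485/538 nm) monitored every 5 s for 240 s at room temperature after compound addition. Maximal change over baseline normalized to 5 nM WKYMVm. EC50 from 5–6-point nonlinear regression, three independent experiments.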

mouse Fpr1 = biological target: T1, mouse Fpr1 (Mus musculus, UniProt P33766); assay: Ca2+ flux assay in mFpr1-RBL cells; conditions: for mFpr1-RBL Efficacy: % of the response induced by 5 nM WKYMVm
T1 sequence (P33766 1-364): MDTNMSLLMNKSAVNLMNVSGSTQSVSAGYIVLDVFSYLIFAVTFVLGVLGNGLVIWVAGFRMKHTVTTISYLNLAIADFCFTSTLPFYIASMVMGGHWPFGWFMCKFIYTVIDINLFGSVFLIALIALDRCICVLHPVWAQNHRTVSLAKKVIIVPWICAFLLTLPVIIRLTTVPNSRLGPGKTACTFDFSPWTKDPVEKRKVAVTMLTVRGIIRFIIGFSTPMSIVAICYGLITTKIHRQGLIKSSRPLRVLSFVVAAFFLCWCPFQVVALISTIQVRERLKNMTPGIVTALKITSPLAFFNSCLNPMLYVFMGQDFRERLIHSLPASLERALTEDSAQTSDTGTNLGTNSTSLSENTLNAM
Procedure, shortened: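 RBL-2H3 cells carrying mouse Fpr1 were grown in DMEM with 20% FBS, 10 mM HEPES and G418 (250 µg/ml). Cells were loaded with Fluo-4 AM (1.25 µg/mL final, 30 min, 37 °C, dark) and plated at 2 × 10^5 cells/well. Fluorescence (485/538 nm) was read every 5 s for 240 s at room temperature after compound addition. Maximal rise over baseline normalized to 5 nM WKYMVm. EC50 from 5–6-point nonlinear fits, three experiments.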

FPR3 = biological target: T2, FPR3 (Homo sapiens, UniProt P25089); assay: Ca2+ flux assay in FPR3-HL60 cells; conditions: for FPR3-HL60 Efficacy: % of the response induced by 5 nM WKYMVm
T2 sequence (P25089 1-353): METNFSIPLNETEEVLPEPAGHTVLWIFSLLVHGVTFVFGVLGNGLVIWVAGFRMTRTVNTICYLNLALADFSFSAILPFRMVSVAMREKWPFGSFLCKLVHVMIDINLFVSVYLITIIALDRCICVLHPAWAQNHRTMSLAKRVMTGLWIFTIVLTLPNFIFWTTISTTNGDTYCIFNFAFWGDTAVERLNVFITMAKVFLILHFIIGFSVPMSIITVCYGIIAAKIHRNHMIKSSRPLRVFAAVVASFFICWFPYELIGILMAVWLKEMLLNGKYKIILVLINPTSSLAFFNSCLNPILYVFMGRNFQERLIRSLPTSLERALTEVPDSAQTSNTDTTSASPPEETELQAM
Procedure, shortened: (§1)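 FPR1-, FPR2- or FPR3-transfected HL-60 cells grown in RPMI 1640 with 10% heat-inactivated FCS, 10 mM HEPES and G418 (1 mg/mL). Cells loaded with Fluo-4 AM (1.25 µg/mL final) for 30 min at 37 °C in the dark, then 2 × 10^5 cells/well. Fluorescence (ex 485/em 538 nm) read every 5 s for 240 s at room temperature. Peak rise over baseline normalized to 5 nM fMLF (FPR1) or 5 nM WKYMVm (FPR2, FPR3). EC50 from 5–6-point nonlinear fits, three independent experiments.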

FPR1 = biological target: T3, FPR1 (Homo sapiens, UniProt P21462); assay: Ca2+ flux assay in FPR1-HL60 cells; conditions: for Emax: read-out: FPR1-HL60 Efficacy
T3 sequence (P21462 1-350): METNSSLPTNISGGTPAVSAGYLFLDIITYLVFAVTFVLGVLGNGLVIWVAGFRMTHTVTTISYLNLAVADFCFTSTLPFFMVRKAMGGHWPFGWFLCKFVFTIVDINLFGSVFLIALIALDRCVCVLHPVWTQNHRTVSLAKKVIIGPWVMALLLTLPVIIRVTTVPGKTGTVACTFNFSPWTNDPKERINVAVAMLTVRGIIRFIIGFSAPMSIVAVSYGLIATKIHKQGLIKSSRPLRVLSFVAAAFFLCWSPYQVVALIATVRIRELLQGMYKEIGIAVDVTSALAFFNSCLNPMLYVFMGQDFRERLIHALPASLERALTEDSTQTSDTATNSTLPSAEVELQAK
Procedure, shortened: as §1

FPR2 = biological target: T4, FPR2 (Homo sapiens, UniProt P25090); assay: Ca2+ flux assay in FPR2-HL60 cells; conditions: for EC50: HL-60 cells transfected with FPR2; for Emax: read-out: FPR2-HL60 Efficacy
T4 sequence (P25090 1-351): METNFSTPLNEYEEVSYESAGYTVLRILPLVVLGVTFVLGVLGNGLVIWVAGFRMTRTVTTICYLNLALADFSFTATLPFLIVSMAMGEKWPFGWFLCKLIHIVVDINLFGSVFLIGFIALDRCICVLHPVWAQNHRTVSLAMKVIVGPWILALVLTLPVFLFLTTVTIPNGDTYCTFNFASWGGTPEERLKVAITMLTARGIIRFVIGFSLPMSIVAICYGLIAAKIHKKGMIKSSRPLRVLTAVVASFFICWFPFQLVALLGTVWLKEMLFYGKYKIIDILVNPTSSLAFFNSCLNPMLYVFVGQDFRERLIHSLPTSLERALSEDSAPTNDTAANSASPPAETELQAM
Procedure, shortened: as §1

human neutrophils = assay: Cell migration; conditions: Neutrophil, 1 h, read-out: EC50 in migration assay
Procedure, shortened: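 Human neutrophils at 2 × 10^6 cells/mL in HBSS with 2% FBS, placed above a 5.0 µm polycarbonate membrane. Lower wells held test compound, DMSO (negative control) or 1 nM fMLF (positive control). Migration ran 60 min at 37 °C, 5% CO2. Migrated cells counted by ATP luminescence against neutrophil standard curves and expressed as % of spontaneous migration. EC50 from 5–6-point nonlinear fits; mean ± SD, three donors.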

mouse Fpr2 = biological target: T5, mouse Fpr2 (Mus musculus, UniProt O88536); assay: Ca2+ flux assay in mFpr2-RBL cells; conditions: for mFpr2-RBL Efficacy: % of the response induced by 5 nM WKYMVm
T5 sequence (O88536 1-351): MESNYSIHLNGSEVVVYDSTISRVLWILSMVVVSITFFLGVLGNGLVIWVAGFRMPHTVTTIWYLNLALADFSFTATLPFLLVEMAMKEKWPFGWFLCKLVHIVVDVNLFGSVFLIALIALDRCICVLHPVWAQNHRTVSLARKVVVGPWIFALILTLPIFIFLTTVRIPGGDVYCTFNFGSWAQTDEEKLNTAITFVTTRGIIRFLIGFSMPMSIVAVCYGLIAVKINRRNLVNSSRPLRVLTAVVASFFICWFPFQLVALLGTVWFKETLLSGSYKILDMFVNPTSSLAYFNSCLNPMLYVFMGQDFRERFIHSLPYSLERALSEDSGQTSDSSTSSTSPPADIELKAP
Procedure, shortened: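 RBL-2H3 cells stably expressing mouse Fpr2, grown in DMEM with 20% FBS, 10 mM HEPES and G418. Fluo-4 AM loaded (1.25 µg/mL final, 30 min, 37 °C, dark) in HBSS− with HEPES, then resuspended in HBSS with HEPES at 2 × 10^5 cells/well. Fluorescence (485/538 nm) read every 5 s for 240 s at room temperature. Peak rise over baseline was taken and EC50 fitted from 5–6-point curves. Mean of three experiments.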

[3] = % of the response induced by 5 nM fMLF
[4] = Mus musculus, Polymorphonuclear neutrophil

Row | mFpr1-RBL Efficacy (mouse Fpr1) [%] | FPR3-HL60 Efficacy (FPR3) [%] | EC50 (human neutrophils) [µM] | EC50 [1] [µM] | EC50 (FPR3) [µM] | Emax (FPR1) [%] | Emax (FPR2) [%] | EC50 [2, 4] [µM] | EC50 (FPR1) [µM] | EC50 (FPR2; FPR2-HL60 EC50, Ca2+ flux) [µM] | EC50 (mouse Fpr2) [µM] | mFpr2-RBL Efficacy (mouse Fpr2) [%] | EC50 (mouse Fpr1) [µM] | Compound | mPMN Efficacy [2] [%] | other results
1 | – | – | 1.1 ± 0.22 | 0.59 ± 0.21 | – | 130 | 90 | – | 3.6 ± 0.28 | 0.59 ± 0.18 | – | – | – | COc1cccc(Nc2c(-c3ccn(C)n3)c(C)nn(CC(=O)Nc3ccc(Br)cc3)c2=O)c1 [Compound 27a, N-(4-Bromophenyl)-2-[5-(3-methoxyphenylamino)-3-methyl-4-(1-methyl-1H-pyrazol-3-yl)-6-oxo-6H-pyridazin-1-yl]acetamide] | – | –
2 | 25 | 110 | 0.45 ± 0.17 | 0.3 ± 0.044 | 0.67 ± 0.22 | 115 | 120 | 6 ± 1.9 | 4 ± 0.89 | 0.035 ± 0.1 | 18.3 ± 3.8 | 35 | 18.5 ± 4.1 | COc1ccc(Nc2c(-c3ccn(C)n3)c(C)nn(CC(=O)Nc3ccc(Br)cc3)c2=O)cc1 [Compound 27b, N-(4-Bromophenyl)-2-[5-(4-methoxyphenylamino)-3-methyl-4-(1-methyl-1H-pyrazol-3-yl)-6-oxo-6H-pyridazin-1-yl]acetamide] | 80 | –

Second part, the compound before the results:

Row | Compound | mFpr1-RBL Efficacy (mouse Fpr1) [%] | FPR3-HL60 Efficacy (FPR3) [%] | EC50 (human neutrophils) [µM] | EC50 [1] [µM] | EC50 (FPR3) [µM] | Emax (FPR1) [%] | Emax (FPR2) [%] | EC50 [2, 4] [µM] | EC50 (FPR1) [µM] | EC50 (FPR2; FPR2-HL60 EC50, Ca2+ flux) [µM] | EC50 (mouse Fpr2) [µM] | mFpr2-RBL Efficacy (mouse Fpr2) [%] | EC50 (mouse Fpr1) [µM] | mPMN Efficacy [2] [%] | other results
3 | 1-[(4-Bromophenylcarbamoyl)-methyl]-5-(3-methoxyphenylamino)-1,6-dihydro-3-methyl-6-oxopyridazine-4-carboxylate [Compound 20] | 50 | 75 | – | – | – | – | – | – | – | – | – | – | – | 100 | hPMN Efficacy [1, 3]: 155%; EC50 ([2]; Ca2+ flux, mouse bone marrow neutrophils): 1 ± 0.34 µM; EC50 (mouse Fpr1; read-out: mFpr1-RBL EC50, Ca2+ flux, RBL cells transfected with mouse Fpr1): 4.7 ± 1.3 µM; EC50 (FPR3; read-out: FPR3-HL60 EC50, Ca2+ flux, HL-60 cells transfected with FPR3): 17.1 ± 4.3 µM; FPR1-HL60 Efficacy (FPR1; [3]): 130%; EC50 (FPR1; read-out: FPR1-HL60 EC50, Ca2+ flux, HL-60 cells transfected with FPR1): 0.6 ± 0.1 µM; FPR2-HL60 Efficacy (FPR2; % of the response induced by 5 nM WKYMVm): 115%; EC50 (FPR2; read-out: FPR2-HL60 EC50, Ca2+ flux): 3.1 ± 0.78 µM
4 | COc1cccc(Nc2c(C(C)=O)c(C)nn(CC(=O)Nc3ccc(Br)cc3)c2=O)c1 [Compound 8a, 2-[4-Acetyl-5-(3-methoxyphenylamino)-3-methyl-6-oxopyridazin-1(6H)-yl]-N-(4-bromophenyl)acetamide] | – | 150 | 2.2 ± 0.51 | 0.036 ± 0.007 | 0.21 ± 0.044 | 185 | 60 | – | – | – | – | – | – | – | –
5 | C=Cc1c(C)nn(CC(=O)Nc2ccc(Br)cc2)c(=O)c1Nc1cccc(OC)c1 [Compound 15, N-(4-Bromophenyl)-2-[5-(3-methoxyphenylamino)-3-methyl-6-oxo-4-vinylpyridazin-1(6H)-yl]acetamide] | – | 75 | 1.2 ± 0.24 | 0.84 ± 0.18 | 6 ± 2.1 | 120 | 105 | 22.8 ± 6.4 | 0.23 ± 0.07 | 0.11 ± 0.014 | – | – | – | 30 | –
6 | Cc1nn(CC(=O)Nc2ccc(Br)cc2)c(=O)c(N)c1C(=O)C=CN(C)C [Compound 24] | 55 | – | – | 9.3 ± 2.3 | – | 120 | 50 | 13.5 ± 3.7 | 5.1 ± 1.7 | 5.7 ± 2.3 | 9.4 ± 2.7 | 65 | 6.7 ± 2.1 | 50 | –
